Test results taken from ChEMBL document CHEMBL1137403, “Discovery of 2-[4-{{2-(2S,5R)-2-cyano-5-ethynyl-1-pyrrolidinyl]-2-oxoethyl]amino]- 4-methyl-1-piperidinyl]-4-pyridinecarboxylic acid (ABT-279): a very potent, selective, effective, and well-tolerated inhibitor of dipeptidyl peptidase-IV, useful for the treatment of diabetes” (J Med Chem, 2006).
Active and inactive are the calls of the source. The calls are words filed in the database; no cut-off is given here.

Columns and labels:
[1] = Volume of distribution in Sprague-Dawley rat at 5 mg/kg, iv; assay type: ADME, organism-based; design: dose 5 mg/kg, route intravenous; conditions: in vivo, read-out: Vss
Dipeptidyl peptidase 8 = Dipeptidyl peptidase 8 (Homo sapiens, UniProt Q6V1X1)
Chain of Dipeptidyl peptidase 8 (Q6V1X1 whole entry): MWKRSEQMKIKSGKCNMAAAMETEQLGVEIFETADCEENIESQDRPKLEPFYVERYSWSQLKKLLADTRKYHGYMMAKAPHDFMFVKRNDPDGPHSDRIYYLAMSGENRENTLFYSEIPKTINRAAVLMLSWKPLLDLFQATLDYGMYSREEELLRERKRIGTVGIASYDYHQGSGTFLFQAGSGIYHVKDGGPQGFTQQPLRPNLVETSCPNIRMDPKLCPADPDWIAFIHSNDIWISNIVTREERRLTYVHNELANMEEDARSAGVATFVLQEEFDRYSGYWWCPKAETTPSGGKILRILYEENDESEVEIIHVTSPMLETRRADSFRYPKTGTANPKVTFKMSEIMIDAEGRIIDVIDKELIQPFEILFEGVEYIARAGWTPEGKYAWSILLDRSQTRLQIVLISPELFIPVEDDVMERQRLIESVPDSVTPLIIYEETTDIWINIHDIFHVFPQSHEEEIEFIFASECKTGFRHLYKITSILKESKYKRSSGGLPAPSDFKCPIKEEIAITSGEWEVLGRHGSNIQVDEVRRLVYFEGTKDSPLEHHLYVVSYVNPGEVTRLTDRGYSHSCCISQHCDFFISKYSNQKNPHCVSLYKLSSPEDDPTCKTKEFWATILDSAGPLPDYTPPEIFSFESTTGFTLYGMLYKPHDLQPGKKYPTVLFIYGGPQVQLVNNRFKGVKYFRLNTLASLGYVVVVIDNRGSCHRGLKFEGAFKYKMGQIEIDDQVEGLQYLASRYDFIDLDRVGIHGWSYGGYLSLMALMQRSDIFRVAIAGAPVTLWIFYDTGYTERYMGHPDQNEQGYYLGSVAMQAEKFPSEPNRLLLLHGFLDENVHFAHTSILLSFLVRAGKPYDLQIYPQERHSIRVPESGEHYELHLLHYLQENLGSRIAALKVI

Dipeptidyl peptidase 9 = Dipeptidyl peptidase 9 (Homo sapiens, UniProt Q86TI2)
Chain of Dipeptidyl peptidase 9 (Q86TI2 whole entry): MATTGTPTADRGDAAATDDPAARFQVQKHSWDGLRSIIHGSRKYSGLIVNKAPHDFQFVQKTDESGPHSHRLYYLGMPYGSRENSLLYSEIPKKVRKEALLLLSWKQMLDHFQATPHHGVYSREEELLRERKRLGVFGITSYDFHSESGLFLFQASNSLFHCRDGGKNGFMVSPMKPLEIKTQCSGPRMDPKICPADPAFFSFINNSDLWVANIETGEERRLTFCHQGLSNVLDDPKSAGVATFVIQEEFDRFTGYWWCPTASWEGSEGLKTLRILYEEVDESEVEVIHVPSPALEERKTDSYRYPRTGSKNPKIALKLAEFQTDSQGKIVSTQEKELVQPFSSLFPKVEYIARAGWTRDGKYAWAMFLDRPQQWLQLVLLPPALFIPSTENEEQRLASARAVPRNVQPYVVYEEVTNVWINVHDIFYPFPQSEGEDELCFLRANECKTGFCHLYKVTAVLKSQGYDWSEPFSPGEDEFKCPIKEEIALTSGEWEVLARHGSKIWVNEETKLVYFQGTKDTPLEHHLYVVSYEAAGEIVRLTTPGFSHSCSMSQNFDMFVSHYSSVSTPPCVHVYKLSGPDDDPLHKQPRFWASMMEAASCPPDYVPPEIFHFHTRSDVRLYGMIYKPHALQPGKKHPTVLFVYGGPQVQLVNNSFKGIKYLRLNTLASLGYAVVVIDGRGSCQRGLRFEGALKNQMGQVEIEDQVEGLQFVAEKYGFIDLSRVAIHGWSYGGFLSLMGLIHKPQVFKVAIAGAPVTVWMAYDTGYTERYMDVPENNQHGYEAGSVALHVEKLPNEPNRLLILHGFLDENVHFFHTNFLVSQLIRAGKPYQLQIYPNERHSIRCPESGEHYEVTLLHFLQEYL

Rattus norvegicus [2] = organism: Rattus norvegicus; test: Reduction in postprandial glucose excursion in Zucker rat measured as AUC glucose (0-240 min); assay type: functional, organism-based; design: time < 4 hr
How it was run: (§1)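 Female ZDF rats, 10 weeks old, fasted overnight, then dosed orally with vehicle or drug. Four hours after dosing (t = 0) they had free access for 4 h to a liquid mixed meal (Ensure). Plasma was sampled for drug level, active GLP-1, insulin, glucagon and glucose.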

[3] = Tmax in cynomolgus monkey at 2.5 mg/kg, po; assay type: ADME, organism-based, Macaca fascicularis; design: dose 2.5 mg/kg, route oral; conditions: in vivo
[4] = Drug level in Zucker rat plasma after 4 hrs at 1 mg/kg; assay type: ADME, organism-based; design: dose 1 mg/kg; conditions: read-out: Drug uptake; how it was run: as §1
Salmonella typhi = test: Mutagenicity against Salmonella typhi by miniAmes test upto 2 mg/well; assay type: functional, organism-based; conditions: Salmonella enterica subsp. enterica serovar Typhi
[5] = AUC in Sprague-Dawley rat at 5 mg/kg, iv; assay type: ADME, organism-based; design: dose 5 mg/kg, route intravenous; conditions: plasma
How it was run: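 Single intravenous dose. Plasma drug exposure is reported as area under the curve in µg-hr/mL. It is listed in the same table as T1/2, Vss, Vβ and plasma clearance (CLp).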

Rattus norvegicus [6] = organism: Rattus norvegicus; test: Reduction in glucagon level in Zucker rat after 30 mins relative to control; assay type: functional; design: scale not given: the % may be the effect or the level left; how it was run: as §1
Canis familiaris = test: Hemodynamic activity in dog upto 28 ug/ml, iv; assay type: functional, organism-based; conditions: Canis lupus familiaris
How it was run: (§2)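 Hemodynamic and electrocardiographic profile recorded in anesthetized rats or dogs given the drug intravenously, at plasma concentrations up to 28 µg/mL.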

[7] = Oral bioavailability in Sprague-Dawley rat at 5 mg/kg, po; assay type: ADME, organism-based; conditions: in vivo
[8] = Volume of distribution in cynomolgus monkey at 2.5 mg/kg, iv; assay type: ADME, organism-based, Macaca fascicularis; design: dose 2.5 mg/kg, route intravenous; conditions: in vivo, read-out: Vss
[9] = Volume of distribution in terminal phase in cynomolgus monkey at 2.5 mg/kg, iv; assay type: ADME, organism-based, Macaca fascicularis; design: dose 2.5 mg/kg, route intravenous; conditions: in vivo, read-out: Vbeta
[10] = Plasma clearance in Sprague-Dawley rat at 5 mg/kg, iv; assay type: ADME, organism-based; design: dose 5 mg/kg, route intravenous
Rattus norvegicus [11] = test: Electrocardiographic activity in rat upto 28 ug/ml, iv; assay type: functional, organism-based; how it was run: as §2
Mus musculus = test: Clastogenicity in mouse upto 2000 mg/kg; assay type: functional, organism-based; design: dose 2000 mg/kg
How it was run: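 Murine in vivo clastogenicity test, dosed at up to 2000 mg/kg.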

[12] = Cmax in Sprague-Dawley rat at 5 mg/kg, po; assay type: ADME, organism-based; design: dose 5 mg/kg, route oral; conditions: in vivo
[13] = Plasma clearance in Beagle dog at 2.5 mg/kg, iv; assay type: ADME, organism-based, Canis lupus familiaris; design: dose 2.5 mg/kg, route intravenous
[14] = AUC in Sprague-Dawley rat at 5 mg/kg, po; assay type: ADME, organism-based; design: dose 5 mg/kg, route oral; conditions: plasma
[15] = Half life in Beagle dog at 2.5 mg/kg, po; assay type: ADME, organism-based, Canis lupus familiaris; design: dose 2.5 mg/kg, route oral; conditions: in vivo
[16] = Half life in Sprague-Dawley rat at 5 mg/kg, iv; assay type: ADME, organism-based; design: dose 5 mg/kg, route intravenous; conditions: in vivo
[17] = Tmax in Beagle dog at 2.5 mg/kg, po; assay type: ADME, organism-based, Canis lupus familiaris; design: dose 2.5 mg/kg, route oral; conditions: in vivo
[18] = AUC in cynomolgus monkey at 2.5 mg/kg, po; assay type: ADME, organism-based, Macaca fascicularis; design: dose 2.5 mg/kg, route oral; conditions: plasma
Prolyl endopeptidase FAP = molecular target: T1, Prolyl endopeptidase FAP (Homo sapiens, UniProt Q12884); test: Inhibition of FAPalpha
T1 sequence (Q12884 whole entry): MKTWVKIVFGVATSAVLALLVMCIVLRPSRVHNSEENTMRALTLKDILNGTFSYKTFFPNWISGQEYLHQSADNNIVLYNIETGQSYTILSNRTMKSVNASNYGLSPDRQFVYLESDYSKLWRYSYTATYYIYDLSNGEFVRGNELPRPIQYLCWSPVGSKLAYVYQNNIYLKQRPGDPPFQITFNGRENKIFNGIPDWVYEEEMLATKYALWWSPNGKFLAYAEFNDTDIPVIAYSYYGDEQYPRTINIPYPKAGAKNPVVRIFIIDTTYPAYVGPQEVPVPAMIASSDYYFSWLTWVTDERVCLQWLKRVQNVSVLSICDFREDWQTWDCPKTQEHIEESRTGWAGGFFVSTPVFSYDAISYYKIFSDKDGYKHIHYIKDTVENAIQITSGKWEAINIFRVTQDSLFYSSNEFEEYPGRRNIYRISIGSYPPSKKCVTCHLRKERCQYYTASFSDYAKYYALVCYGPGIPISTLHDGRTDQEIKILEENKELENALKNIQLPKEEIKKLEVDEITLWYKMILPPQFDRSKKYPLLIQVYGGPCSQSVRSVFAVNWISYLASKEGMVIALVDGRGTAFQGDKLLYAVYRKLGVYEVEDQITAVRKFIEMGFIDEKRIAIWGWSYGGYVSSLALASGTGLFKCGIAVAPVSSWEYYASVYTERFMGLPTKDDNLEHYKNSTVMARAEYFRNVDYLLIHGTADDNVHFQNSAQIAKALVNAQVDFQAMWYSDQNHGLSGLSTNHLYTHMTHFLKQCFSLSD

Cytochrome P450 2D6 = Cytochrome P450 2D6 (Homo sapiens, UniProt P10635); test: Inhibition of CYP2D6; assay type: ADME
Chain of Cytochrome P450 2D6 (P10635 whole entry): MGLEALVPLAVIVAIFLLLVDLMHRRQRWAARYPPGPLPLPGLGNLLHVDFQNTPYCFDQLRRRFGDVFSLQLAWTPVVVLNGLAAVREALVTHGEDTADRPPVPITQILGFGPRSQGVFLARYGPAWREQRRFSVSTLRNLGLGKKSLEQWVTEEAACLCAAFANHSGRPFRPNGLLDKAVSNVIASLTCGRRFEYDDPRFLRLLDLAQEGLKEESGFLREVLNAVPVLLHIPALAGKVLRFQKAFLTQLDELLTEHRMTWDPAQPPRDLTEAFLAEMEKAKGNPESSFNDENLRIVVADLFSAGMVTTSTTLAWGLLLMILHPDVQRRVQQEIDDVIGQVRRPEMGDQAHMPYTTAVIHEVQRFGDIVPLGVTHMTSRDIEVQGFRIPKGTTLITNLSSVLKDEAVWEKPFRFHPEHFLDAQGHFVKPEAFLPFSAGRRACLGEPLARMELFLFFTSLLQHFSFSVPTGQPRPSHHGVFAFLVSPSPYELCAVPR

[19] = Half life in Beagle dog at 2.5 mg/kg, iv; assay type: ADME, organism-based, Canis lupus familiaris; design: dose 2.5 mg/kg, route intravenous; conditions: in vivo
[20] = Volume of distribution in Beagle dog at 2.5 mg/kg, iv; assay type: ADME, organism-based, Canis lupus familiaris; design: dose 2.5 mg/kg, route intravenous; conditions: in vivo, read-out: Vss
[21] = Cmax in Beagle dog at 2.5 mg/kg, po; assay type: ADME, organism-based, Canis lupus familiaris; design: dose 2.5 mg/kg, route oral; conditions: in vivo

C#C[C@H]1CC[C@@H](C#N)N1C(=O)CNC1(C)CCN(c2cc(C(=O)O)ccn2)CC1
Vd [1]: 2.2 L/kg | Ki (Dipeptidyl peptidase 8): > 30 µM | Ki (Dipeptidyl peptidase 9): > 30 µM | AUC (Rattus norvegicus [2]): 12500 mg/dL·min | Tmax [3]: 2.7 h | concentration at 4 h [4]: 18 ng/mL | Activity (Salmonella typhi): inactive | AUC [5]: 7600 ng·h/mL | Activity (Rattus norvegicus [6]): 50% | Activity (Canis familiaris): Active | bioavailability [7]: 28% | Vd [8]: 0.3 L/kg | Vd [9]: 1.3 L/kg | clearance [10]: 11.3 mL/min/kg | Activity (Rattus norvegicus [11]): Active | Activity (Mus musculus): inactive | Cmax [12]: 370 ng/mL | clearance [13]: 15.2 mL/min/kg | AUC [14]: 2100 ng·h/mL | half-life [15]: 5.3 h | half-life [16]: 6.8 h | Tmax [17]: 0.8 h | AUC [18]: 580 ng·h/mL | Ki (Prolyl endopeptidase FAP): > 30 µM | IC50 (Cytochrome P450 2D6): > 30 µM | half-life [19]: 6.4 h | Vd [20]: 1.5 L/kg | Cmax [21]: 300 ng/mL
